Measurements published in article PMC11252475 (Acta Pharmaceutica Sinica. B, 2024).

Experiments:
NaV1.5 = NaV1.5 (Homo sapiens, UniProt Q14524); experiment: Cell membrane chromatography; format: binding; details: capacity factor k′; reflects potential cardiac toxicity; k′ < 0 labeled as 0
rats [1] = experiment: Cutaneous trunci pinprick model; format: in vivo, rat; details: 62.3 mmol/L
How it was run: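 Male SD rats under 1%–3% isoflurane had about 6 cm × 6 cm of back shaved, swabbed with alcohol and split into four areas. Test compound (62.3 mmol/L) was given by s.c. infiltration. Pinprick scored 1 for no response and 0 for response. Duration ran from onset to expiration, expressed as mean-score MPE. Effective block was ≥50% MPE; complete block was 100% MPE.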

rats [2] = experiment: Sciatic nerve block model; format: in vivo, rat; details: 62.3 mmol/L near sciatic nerve; for motor block duration: extensor postural thrust; for duration of effective sensory blockade: hotplate test
How it was run: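 Test compound (62.3 mmol/L) was injected near the sciatic nerve. Hind limbs were tested every 30 min until back to pre-test baseline. Sensory: paw withdrawal latency on a 55 °C hotplate, timed by stopwatch. Motor: extensor postural thrust in grams on a digital balance. Recovery was 50% of baseline.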

rats [3] = experiment: CFA-induced chronic plantar inflammatory pain model; format: in vivo, rat; details: 62.3 mmol/L, 0.2 mL subcutaneous at swollen foot
How it was run: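 Male SD rats (6–8 weeks, 250–300 g) under 1%–3% isoflurane had CFA injected into the right foot. Test compound (62.3 mmol/L, 0.2 mL) or equal-volume saline was given s.c. at the swollen site. Electronic von Frey stimulation to the side of the foot every 10 min after onset. Anesthesia failed when the value fell to half the limb-weight-to-baseline difference or below.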

rats [4] = experiment: Plantar incisional pain model; format: in vivo, rat; details: 0.2 mL near incision
How it was run: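 Rats with a plantar incision received test compound or saline, 0.2 mL, near the incision. Local anesthesia was assessed by von Frey stimulation of the lateral sole.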

[5] = tested on: NaV currents in rat dorsal root ganglion (DRG) neurons; experiment: Whole-cell patch clamp, sodium current in DRG neurons; format: cell-based; details: F-11 rat/mouse fusion cell line, DRG neuron, read-out: IC50 sodium current
How it was run: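 Male rat DRG neurons (180–200 g donors) were dissociated with collagenase IV (2 mg/mL) then trypsin (10 mg/mL) for 30 min, plated on poly-L-lysine and grown in Neurobasal with FBS and B27. Whole-cell voltage clamp used 3–4 MΩ electrodes. I/V steps ran from −90 to +40 mV in 10 mV increments, 50 ms each.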

[6] = Systemic toxicity, intravenous; details: ICR, mouse, in vivo
[7] = Systemic toxicity, subcutaneous injection; format: in vivo, rat; details: Sprague-Dawley, rat, in vivo, sc
SD rats = experiment: Systemic toxicity, subcutaneous injection; format: in vivo, rat; details: TI = LD50/ED50, s.c.
rats [8] = experiment: Gingival incision pain model; format: in vivo, rat
How it was run: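 Oral pain models in rats under 1%–3% isoflurane, with test compound given as local anesthetic. Food intake and body-weight change were measured on a precision balance over 24 h. Facial grooming was video-recorded for 1 h after dosing.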

NaV1.5, sequence (Q14524 whole entry): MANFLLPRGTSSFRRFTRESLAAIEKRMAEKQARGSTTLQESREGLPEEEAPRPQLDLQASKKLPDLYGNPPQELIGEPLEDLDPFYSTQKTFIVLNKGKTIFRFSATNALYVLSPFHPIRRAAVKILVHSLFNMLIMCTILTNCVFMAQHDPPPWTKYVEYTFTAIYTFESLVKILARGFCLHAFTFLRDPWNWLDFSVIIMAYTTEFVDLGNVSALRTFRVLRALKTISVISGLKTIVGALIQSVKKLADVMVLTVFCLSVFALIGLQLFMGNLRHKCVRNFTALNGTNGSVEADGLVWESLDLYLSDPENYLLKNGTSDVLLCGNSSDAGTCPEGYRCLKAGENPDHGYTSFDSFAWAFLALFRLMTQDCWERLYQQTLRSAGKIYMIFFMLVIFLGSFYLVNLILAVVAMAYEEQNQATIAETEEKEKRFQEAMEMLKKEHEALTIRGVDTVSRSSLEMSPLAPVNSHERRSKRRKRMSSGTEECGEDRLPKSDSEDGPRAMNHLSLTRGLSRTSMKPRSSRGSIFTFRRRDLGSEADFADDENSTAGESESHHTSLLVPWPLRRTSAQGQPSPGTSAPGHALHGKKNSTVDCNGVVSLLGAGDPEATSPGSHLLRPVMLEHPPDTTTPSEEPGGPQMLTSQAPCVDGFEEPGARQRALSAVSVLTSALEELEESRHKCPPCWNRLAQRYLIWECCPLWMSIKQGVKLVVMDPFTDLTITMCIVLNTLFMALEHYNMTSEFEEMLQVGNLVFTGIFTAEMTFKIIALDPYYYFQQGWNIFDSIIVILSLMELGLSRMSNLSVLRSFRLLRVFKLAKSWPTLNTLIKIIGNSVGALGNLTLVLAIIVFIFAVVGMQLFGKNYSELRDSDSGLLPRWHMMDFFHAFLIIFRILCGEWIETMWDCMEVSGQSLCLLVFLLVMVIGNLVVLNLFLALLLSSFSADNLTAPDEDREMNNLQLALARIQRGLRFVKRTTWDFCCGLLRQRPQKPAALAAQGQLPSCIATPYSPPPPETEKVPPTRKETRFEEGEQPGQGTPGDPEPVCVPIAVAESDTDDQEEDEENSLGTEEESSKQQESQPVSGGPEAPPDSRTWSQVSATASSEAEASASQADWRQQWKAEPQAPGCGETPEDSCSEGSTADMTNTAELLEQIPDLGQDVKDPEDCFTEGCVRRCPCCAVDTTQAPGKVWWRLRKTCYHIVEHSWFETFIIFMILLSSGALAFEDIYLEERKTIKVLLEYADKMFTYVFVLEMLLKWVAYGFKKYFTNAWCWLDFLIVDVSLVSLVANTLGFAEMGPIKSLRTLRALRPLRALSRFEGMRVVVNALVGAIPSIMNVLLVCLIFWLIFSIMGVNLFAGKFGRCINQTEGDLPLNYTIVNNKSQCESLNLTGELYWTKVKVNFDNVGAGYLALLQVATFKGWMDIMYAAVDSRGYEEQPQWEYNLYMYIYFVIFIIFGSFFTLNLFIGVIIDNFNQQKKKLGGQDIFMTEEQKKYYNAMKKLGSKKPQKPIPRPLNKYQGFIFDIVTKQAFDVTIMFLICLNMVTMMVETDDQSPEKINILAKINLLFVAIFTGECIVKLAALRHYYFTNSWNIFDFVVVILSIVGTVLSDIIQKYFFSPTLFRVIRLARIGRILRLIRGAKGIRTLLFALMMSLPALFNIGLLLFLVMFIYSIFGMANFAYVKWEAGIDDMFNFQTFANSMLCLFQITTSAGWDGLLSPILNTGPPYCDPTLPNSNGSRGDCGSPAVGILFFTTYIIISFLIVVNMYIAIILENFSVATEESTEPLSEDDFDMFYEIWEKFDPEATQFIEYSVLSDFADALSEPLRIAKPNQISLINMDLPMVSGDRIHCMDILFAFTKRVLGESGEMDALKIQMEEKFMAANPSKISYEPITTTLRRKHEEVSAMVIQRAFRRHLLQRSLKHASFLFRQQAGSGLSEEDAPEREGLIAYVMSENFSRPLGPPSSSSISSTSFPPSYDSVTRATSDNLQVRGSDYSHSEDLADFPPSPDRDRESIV

SMILES | k′ NaV1.5 (NaV1.5) | also measured
CCCNC(C)C(=O)Nc1c(C)csc1C(=O)OC (stereo not shown) [AT, Methyl 4-methyl-3-(2-(propylamino)propanamido)thiophene-2-carboxylate, reference compound] | 63 | subcutaneous infiltration duration (rats [1]): 120 min; motor block duration (rats [2]): 90 min; duration of action (anesthesia) under CFA-induced chronic inflammation (rats [3]): 30 min; anesthesia result in acute inflammation model through plantar incision (rats [4]): underperformed; IC50 [5]: 71.2 ± 3.06 µM; LD50 [6]: 38.3 mg/kg; LD50 at 24 h [7]: 598 mg/kg; TI (SD rats): 125.83; face grooming frequency (rats [8]): significantly lowered
COC(=O)c1scc(C)c1NC(=O)C(C)N1CCNCC1 (stereo not shown) [AT-1, methyl 4-methyl-3-(2-(piperazin-1-yl)propanamido)thiophene-2-carboxylate] | 80.8 | subcutaneous infiltration duration (rats [1]): 240 min
COC(=O)c1scc(C)c1NC(=O)C(C)N1CCN(C)C(C)C1 (stereo not shown) [AT-2, Methyl 3-(2-(3,4-dimethylpiperazin-1-yl)propanamido)-4-methylthiophene-2-carboxylate] | 92 | –
COC(=O)c1scc(C)c1NC(=O)C(C)N1CCCCC1 (stereo not shown) [AT-3, Methyl 4-methyl-3-(2-(piperidin-1-yl)propanamido)thiophene-2-carboxylate] | 1.1 | –
COC(=O)c1scc(C)c1NC(=O)C(C)N1CC(C)CC(C)C1 (stereo not shown) [AT-4, Methyl 3-(2-(3,5-dimethylpiperidin-1-yl)propanamido)-4-methylthiophene-2-carboxylate] | 71.2 | –
COC(=O)c1scc(C)c1NC(=O)C(C)N1CCOCC1 (stereo not shown) [AT-5, Methyl 4-methyl-3-(2-morpholinopropanamido)thiophene-2-carboxylate] | 18.4 | –
COC(=O)c1scc(C)c1NC(=O)C(C)N1CCOCC1C (stereo not shown) [AT-6, Methyl 4-methyl-3-(2-(3-methylmorpholino)propanamido)thiophene-2-carboxylate] | 28 | –
COC(=O)c1scc(C)c1NC(=O)C(C)N1C(C)COCC1C (stereo not shown) [AT-7, Methyl 3-(2-(3,5-dimethylmorpholino)propanamido)-4-methylthiophene-2-carboxylate] | 24 | –
COC(=O)c1scc(C)c1NC(=O)C(C)N1CC(C)OC(C)(C)C1 (stereo not shown) [AT-8, Methyl 4-methyl-3-(2-(2,2,6-trimethylmorpholino)propanamido)thiophene-2-carboxylate] | 36.8 | –
COC(=O)c1scc(C)c1NC(=O)C(C)N1CCSCC1 (stereo not shown) [AT-9, Methyl 4-methyl-3-(2-thiomorpholinopropanamido)thiophene-2-carboxylate] | 48.6 | –
COC(=O)c1scc(C)c1NC(=O)C(C)N1CCS(=O)(=O)CC1 (stereo not shown) [AT-10, Methyl 3-(2-(1,1-dioxidothiomorpholino)propanamido)-4-methylthiophene-2-carboxylate] | 0 | –
COC(=O)c1scc(C)c1NC(=O)C(C)N1CCN(C)CC1 (stereo not shown) [AT-11, Methyl 4-methyl-3-(2-(4-methylpiperazin-1-yl)propanamido)thiophene-2-carboxylate] | 8 | subcutaneous infiltration duration (rats [1]): 260 min
CCN1CCN(C(C)C(=O)Nc2c(C)csc2C(=O)OC)CC1 (stereo not shown) [AT-12, Methyl 3-(2-(4-ethylpiperazin-1-yl)propanamido)-4-methylthiophene-2-carboxylate] | 1.2 | –
COC(=O)c1scc(C)c1NC(=O)C(C)N1CCN(C(C)C)CC1 (stereo not shown) [AT-13, Methyl 3-(2-(4-isopropylpiperazin-1-yl)propanamido)-4-methylthiophene-2-carboxylate] | 23.2 | subcutaneous infiltration duration (rats [1]): 275 min; motor block duration (rats [2]): 140 min; duration of effective sensory blockade (rats [2]): 145 min; anesthesia result in acute inflammation model through plantar incision (rats [4]): improved results
COC(=O)c1scc(C)c1NC(=O)C(C)N1CCN(CC2CC2)CC1 (stereo not shown) [AT-14, Methyl 3-(2-(4-(cyclopropylmethyl)piperazin-1-yl)propanamido)-4-methylthiophene-2-carboxylate] | 22 | –
COC(=O)c1scc(C)c1NC(=O)C(C)N1CCN(C(C)(C)C)CC1 (stereo not shown) [AT-15, Methyl 3-(2-(4-(tert-butyl)piperazin-1-yl)propanamido)-4-methylthiophene-2-carboxylate] | 116.4 | subcutaneous infiltration duration (rats [1]): 205 min; motor block duration (rats [2]): 210 min; duration of effective sensory blockade (rats [2]): 190 min
CCCN1CCN(C(C)C(=O)Nc2c(C)csc2C(=O)OC)CC1 (stereo not shown) [AT-16, Methyl 4-methyl-3-(2-(4-propylpiperazin-1-yl)propanamido)thiophene-2-carboxylate] | 42.4 | –
COC(=O)c1scc(C)c1NC(=O)C(C)N1CCN(c2ccccc2)CC1 (stereo not shown) [AT-18, Methyl 4-methyl-3-(2-(4-phenylpiperazin-1-yl)propanamido)thiophene-2-carboxylate] | 57.8 | –
COC(=O)c1scc(C)c1NC(=O)C(C)N1CCN(CCO)CC1 (stereo not shown) [AT-19, Methyl 3-(2-(4-(2-hydroxyethyl)piperazin-1-yl)propanamido)-4-methylthiophene-2-carboxylate] | 92 | –
COCCN1CCN(C(C)C(=O)Nc2c(C)csc2C(=O)OC)CC1 (stereo not shown) [AT-20, Methyl 3-(2-(4-(2-methoxyethyl)piperazin-1-yl)propanamido)-4-methylthiophene-2-carboxylate] | 92 | –
COC(=O)c1scc(C)c1NC(=O)CN1CCN(C(C)C)CC1 [AT-21, Methyl 3-(2-(4-isopropylpiperazin-1-yl)acetamido)-4-methylthiophene-2-carboxylate] | 5.8 | subcutaneous infiltration effect compared with AT (rats [1]): fewer effects than AT
CCC(C(=O)Nc1c(C)csc1C(=O)OC)N1CCN(C(C)C)CC1 (stereo not shown) [AT-22, Methyl 3-(2-(4-isopropylpiperazin-1-yl)butanamido)-4-methylthiophene-2-carboxylate] | 21.4 | subcutaneous infiltration duration (rats [1]): 260 min; motor block duration (rats [2]): 240 min; duration of effective sensory blockade (rats [2]): 220 min
COCCN(CCOC)C(C)C(=O)Nc1c(C)csc1C(=O)OC (stereo not shown) [AT-23, Methyl 3-(2-(bis(2-methoxyethyl)amino)propanamido)-4-methylthiophene-2-carboxylate] | 43.6 | –
CCN(CCO)C(C)C(=O)Nc1c(C)csc1C(=O)OC (stereo not shown) [AT-24, Methyl 3-(2-(ethyl(2-hydroxyethyl)amino)propanamido)-4-methylthiophene-2-carboxylate] | 27.6 | –
COC(=O)c1scc(C)c1NC(=O)C(C)N(CCO)CCO (stereo not shown) [AT-25, Methyl 3-(2-(bis(2-hydroxyethyl)amino)propanamido)-4-methylthiophene-2-carboxylate] | 12.1 | –
COC(=O)c1scc(C)c1NC(=O)C(C)NCCN1CCOCC1 (stereo not shown) [AT-26, Methyl 4-methyl-3-(2-((2-morpholinoethyl)amino)propanamido)thiophene-2-carboxylate] | 72.4 | –
CCCNC(C)C(=O)Nc1c(C)csc1C(=O)OCC (stereo not shown) [AT-27, Ethyl 4-methyl-3-(2-(propylamino)propanamido)thiophene-2-carboxylate] | 0.6 | –
CCCNC(C)C(=O)Nc1c(C)csc1C(=O)OCCC (stereo not shown) [AT-28, Propyl 4-methyl-3-(2-(propylamino)propanamido)thiophene-2-carboxylate] | 38 | –
CCCCOC(=O)c1scc(C)c1NC(=O)C(C)NCCC (stereo not shown) [AT-29, Butyl 4-methyl-3-(2-(propylamino)propanamido)thiophene-2-carboxylate] | 35 | –
CCCNC(C)C(=O)Nc1c(C)csc1C(=O)OCC(C)C (stereo not shown) [AT-30, Isobutyl 4-methyl-3-(2-(propylamino)propanamido)thiophene-2-carboxylate] | 105.4 | –
